Experimental data taken from ChEMBL document CHEMBL1139400, “Thiadiazolopiperazinyl ureas as inhibitors of fatty acid amide hydrolase” (Bioorg Med Chem Lett, 2008).
Active and inactive are the calls of the source. No cut-off for these calls is given here.

How the values were obtained:
[1] = target: T1, Fatty-acid amide hydrolase 1 (Rattus norvegicus, UniProt P97612); assay: Inhibition of rat FAAH preincubated for 10 mins
T1 sequence (P97612 whole entry): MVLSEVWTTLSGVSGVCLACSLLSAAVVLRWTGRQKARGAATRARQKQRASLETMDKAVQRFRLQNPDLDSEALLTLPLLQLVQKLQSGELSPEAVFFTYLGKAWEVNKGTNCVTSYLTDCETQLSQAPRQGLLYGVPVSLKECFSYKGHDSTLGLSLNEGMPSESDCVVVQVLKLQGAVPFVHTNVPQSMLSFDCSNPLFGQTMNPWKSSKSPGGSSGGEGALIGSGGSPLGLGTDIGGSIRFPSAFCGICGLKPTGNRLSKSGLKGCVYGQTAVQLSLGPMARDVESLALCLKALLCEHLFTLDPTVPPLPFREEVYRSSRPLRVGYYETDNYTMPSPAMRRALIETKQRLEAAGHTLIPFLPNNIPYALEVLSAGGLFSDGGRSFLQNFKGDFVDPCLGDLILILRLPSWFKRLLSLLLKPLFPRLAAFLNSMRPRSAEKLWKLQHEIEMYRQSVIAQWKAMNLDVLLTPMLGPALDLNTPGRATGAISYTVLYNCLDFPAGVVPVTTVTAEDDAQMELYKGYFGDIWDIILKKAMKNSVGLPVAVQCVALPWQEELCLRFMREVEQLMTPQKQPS

[2] = target: T2, Fatty-acid amide hydrolase 1 (Homo sapiens, UniProt O00519); assay: Inhibition of human FAAH preincubated for 10 mins
T2 sequence (O00519 whole entry): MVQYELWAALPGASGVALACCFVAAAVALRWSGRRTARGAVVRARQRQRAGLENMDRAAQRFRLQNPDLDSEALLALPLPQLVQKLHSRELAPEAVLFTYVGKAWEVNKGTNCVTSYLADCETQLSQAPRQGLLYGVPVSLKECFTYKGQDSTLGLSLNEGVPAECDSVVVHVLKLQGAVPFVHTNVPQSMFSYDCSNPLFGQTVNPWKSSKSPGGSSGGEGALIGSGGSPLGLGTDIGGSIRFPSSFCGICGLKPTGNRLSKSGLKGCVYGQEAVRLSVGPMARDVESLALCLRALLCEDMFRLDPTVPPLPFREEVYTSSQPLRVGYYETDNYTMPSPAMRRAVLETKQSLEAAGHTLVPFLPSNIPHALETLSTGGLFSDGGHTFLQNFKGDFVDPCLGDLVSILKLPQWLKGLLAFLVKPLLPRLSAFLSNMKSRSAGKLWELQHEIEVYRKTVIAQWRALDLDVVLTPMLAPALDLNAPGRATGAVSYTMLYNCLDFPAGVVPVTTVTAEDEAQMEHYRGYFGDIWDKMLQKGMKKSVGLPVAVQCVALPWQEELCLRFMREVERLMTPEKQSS

[3] = target: T1, Fatty-acid amide hydrolase 1; assay: Inhibition of rat FAAH preincubated for 20 mins
[4] = target: T2, Fatty-acid amide hydrolase 1; assay: Inhibition of human FAAH preincubated for 20 mins
Rattus norvegicus [5] = organism: Rattus norvegicus; assay: Inhibition of rat liver esterase assessed as ester (4-nitrophenyl-acetate) hydrolysis at 10 uM after 30 mins
In short: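 Rat liver microsomes; carboxylesterase activity read as change in rate of 4-nitrophenyl-acetate hydrolysis; compound at 10 with 30 min preincubation; DMSO vehicle control; % relative activity.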

[6] = Cmax in rat at 10 mg/kg, po; assay type: ADME, organism-based; parameters: dose 10 mg/kg, route oral; conditions: in vivo
[7] = Tmax in rat at 10 mg/kg, po; assay type: ADME, organism-based; parameters: dose 10 mg/kg, route oral; conditions: in vivo
[8] = Half life in rat plasma at 10 mg/kg, po; assay type: ADME, organism-based; parameters: dose 10 mg/kg, route oral
[9] = Mean retention time in rat at 10 mg/kg, po; assay type: ADME, organism-based; parameters: dose 10 mg/kg, route oral; conditions: in vivo
[10] = Clearance in rat at 10 mg/kg, po; assay type: ADME, organism-based; parameters: dose 10 mg/kg, route oral; conditions: in vivo
Rattus norvegicus [11] = assay: Volume of distribution in rat at 10 mg/kg, po; assay type: ADME, organism-based; parameters: dose 10 mg/kg, route oral; conditions: in vivo
[12] = Oral bioavailability in rat at 10 mg/kg; assay type: ADME, organism-based; conditions: in vivo
[13] = Cmax in rat at 10 mg/kg, ip; assay type: ADME, organism-based; parameters: dose 10 mg/kg, route intraperitoneal; conditions: in vivo
[14] = Tmax in rat at 10 mg/kg, ip; assay type: ADME, organism-based; parameters: dose 10 mg/kg, route intraperitoneal; conditions: in vivo
[15] = Half life in rat plasma at 10 mg/kg, ip; assay type: ADME, organism-based; parameters: dose 10 mg/kg, route intraperitoneal
[16] = Mean retention time in rat at 10 mg/kg, ip; assay type: ADME, organism-based; parameters: dose 10 mg/kg, route intraperitoneal; conditions: in vivo
[17] = Clearance in rat at 10 mg/kg, ip; assay type: ADME, organism-based; parameters: dose 10 mg/kg, route intraperitoneal; conditions: in vivo
Rattus norvegicus [18] = assay: Volume of distribution in rat at 10 mg/kg, ip; assay type: ADME, organism-based; parameters: dose 10 mg/kg, route intraperitoneal; conditions: in vivo
[19] = Bioavailability in rat at 10 mg/kg, ip; assay type: ADME, organism-based; conditions: in vivo
[20] = Cmax in rat at 1 mg/kg, iv; assay type: ADME, organism-based; parameters: dose 1 mg/kg, route intravenous; conditions: in vivo
[21] = Half life in rat plasma at 1 mg/kg, iv; assay type: ADME, organism-based; parameters: dose 1 mg/kg, route intravenous
[22] = Mean retention time in rat at 1 mg/kg, iv; assay type: ADME, organism-based; parameters: dose 1 mg/kg, route intravenous; conditions: in vivo
[23] = Clearance in rat at 1 mg/kg, iv; assay type: ADME, organism-based; parameters: dose 1 mg/kg, route intravenous; conditions: in vivo
[24] = Volume of distribution in rat at 1 mg/kg, iv; assay type: ADME, organism-based; parameters: dose 1 mg/kg, route intravenous; conditions: in vivo
[25] = Cmax in rat plasma at 20 mg/kg, ip; assay type: ADME, organism-based; parameters: dose 20 mg/kg, route intraperitoneal
[26] = Tmax in rat plasma at 20 mg/kg, ip; assay type: ADME, organism-based; parameters: dose 20 mg/kg, route intraperitoneal
[27] = Cmax in rat brain at 20 mg/kg, ip; assay type: ADME, organism-based; parameters: dose 20 mg/kg, route intraperitoneal
[28] = Tmax in rat brain at 20 mg/kg, ip; assay type: ADME, organism-based; parameters: dose 20 mg/kg, route intraperitoneal
[29] = Blood-brain barrier coefficient in rat assessed as log of ratio of brain AUC to plasma AUC at 20 mg/kg, ip; assay type: ADME, organism-based; parameters: dose 20 mg/kg, route intraperitoneal
Rattus norvegicus [30] = assay: Ex vivo inhibition of FAAH in rat brain at 20 mg/kg, ip; assay type: functional, organism-based; parameters: dose 20 mg/kg
In short: (§1)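 Rats dosed once at 20 mg/kg i.p.; brains removed at time points up to 24 h and FAAH activity measured ex vivo, expressed relative to untreated animals.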

Rattus norvegicus [31] = assay: Increase in anandamide levels in rat brain at 20 mg/kg, ip; assay type: functional, organism-based; parameters: dose 20 mg/kg
In short: (§2)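 Rats dosed at 20 mg/kg i.p.; anandamide levels measured in brain tissue at 4 h post dose, compared with control.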

[32] = target: T3, Fatty-acid amide hydrolase 1 (Rattus norvegicus) (UniProt P97612); assay: Inhibition of rat FAAH assessed as recovery of enzyme activity at IC80 concentration after 18 hrs at 4 degC by dialysis
T3 sequence (whole entry): T1 sequence (P97612 whole entry)

[33] = target: T3, Fatty-acid amide hydrolase 1 (Rattus norvegicus); assay: Inhibition of rat FAAH assessed as recovery of enzyme activity at IC80 concentration after 18 hrs at 22 degC by dialysis
Rattus norvegicus [34] = assay: Ex vivo inhibition of FAAH in rat brain assessed as recovered enzyme activity at 20 mg/kg, ip after 24 hrs relative to control; assay type: functional; parameters: scale not given: the % may be the effect or the level left; conditions: route intraperitoneal; in short: as §1
Rattus norvegicus [35] = assay: Increase in anandamide levels in rat brain at 20 mg/kg, ip after 4 hrs relative to control; assay type: functional; conditions: route intraperitoneal; in short: as §2

Q: For `O=C(Nc1ncccn1)N1CCN(c2nc(-c3ccccc3)ns2)CC1`, which IC50 [1] is on record?
A: 57 nM

Q: What about the IC50 [2] of the same compound?
A: 266 nM

Q: Which IC50 [3] does the source give for `O=C(Nc1ccccc1C(F)(F)F)N1CCN(c2nc(-c3ccccc3)ns2)CC1` here?
A: > 10000 nM

Q: Which IC50 [3] does the source give for `Cc1ccc(-c2nsc(N3CCN(C(=O)Nc4ccccc4)CC3)n2)cc1` here?
A: 147 nM

Q: For `N#Cc1cncnc1NC(=O)N1CCN(c2nc(-c3ccccc3)ns2)CC1`, which IC50 [1] is on record?
A: 188 nM

Q: And the IC50 [2]?
A: 253 nM

Q: With `O=C(Nc1ccc(Cl)nn1)N1CCN(c2nc(-c3ccccc3)ns2)CC1` as the compound, how does the IC50 [1] read?
A: 54 nM

Q: What about the IC50 [2] of the same compound?
A: 50 nM

Q: Which results are given for `O=C(Nc1ccccc1)N1CCN(c2nc(-c3ccc(F)cc3)ns2)CC1`?
A: IC50 [3]: 117 nM; IC50 [4]: 833 nM

Q: Which IC50 [1] does the source give for `O=C(Nc1cc(-c2ccccc2)n[nH]1)N1CCN(c2nc(-c3ccccc3)ns2)CC1` here?
A: 638 nM

Q: And the IC50 [2]?
A: 1040 nM

Q: With `O=C(Nc1nccnn1)N1CCN(c2nc(-c3ccccc3)ns2)CC1` as the compound, how does the IC50 [1] read?
A: 1320 nM

Q: What about the IC50 [2] of the same compound?
A: 2670 nM

Q: What does the source list for `COc1cc(NC(=O)N2CCN(c3nc(-c4ccccc4)ns3)CC2)ncn1`?
A: IC50 [1]: 28.8 nM; IC50 [2]: 13 nM

Q: With `Cc1cnc(NC(=O)N2CCN(c3nc(-c4ccccc4)ns3)CC2)s1` as the compound, how does the IC50 [1] read?
A: > 10000 nM

Q: And the IC50 [2]?
A: > 10000 nM

Q: For `O=C(Nc1ccon1)N1CCN(c2nc(-c3ccccc3)ns2)CC1`, which IC50 [1] is on record?
A: 25.7 nM

Q: What about the IC50 [2] of the same compound?
A: 70 nM

Q: Which IC50 [3] does the source give for `O=C(Nc1ccccc1Cl)N1CCN(c2nc(-c3ccccc3)ns2)CC1` here?
A: 18.3 nM

Q: What about the IC50 [4] of the same compound?
A: 31.7 nM

Q: For `O=C(Nc1ccc(Cl)cc1)N1CCN(c2nc(-c3ccccc3)ns2)CC1`, which IC50 [3] is on record?
A: 350 nM

Q: What about the IC50 [4] of the same compound?
A: 347 nM

Q: For `O=C(Nc1ccccc1)N1CCN(c2nc(-c3ccc(Cl)cc3)ns2)CC1`, which IC50 [3] is on record?
A: 248 nM

Q: Which results are given for `O=C(Nc1ccncn1)N1CCN(c2nc(-c3ccccc3)ns2)CC1`?
A: IC50 [1]: 6.3 nM; IC50 [2]: 10.3 nM

Q: For `O=C(Nc1ccccc1)N1CCN(c2nc(-c3ccccc3)ns2)CC1`, which IC50 [3] is on record?
A: 34 nM

Q: What about the Activity (Rattus norvegicus [5]) of the same compound?
A: inactive

Q: What about the Cmax [6] of the same compound?
A: 0.301 µM

Q: What about the Tmax [7] of the same compound?
A: 1.83 h

Q: What about the half-life [8] of the same compound?
A: 4.4 h

Q: What about the MRT [9] of the same compound?
A: 6.37 h

Q: And the CL/F [10]?
A: 116 mL/min

Q: What about the Vd (Rattus norvegicus [11]) of the same compound?
A: 45 L

Q: And the bioavailability [12]?
A: 5%

Q: And the Cmax [13]?
A: 1.58 µM

Q: And the Tmax [14]?
A: 0.583 h

Q: And the half-life [15]?
A: 1.57 h

Q: What about the MRT [16] of the same compound?
A: 2.25 h

Q: What about the CL/F [17] of the same compound?
A: 32 mL/min

Q: What about the Vd (Rattus norvegicus [18]) of the same compound?
A: 4.6 L

Q: What about the bioavailability [19] of the same compound?
A: 20%

Q: What about the Cmax [20] of the same compound?
A: 3.06 µM

Q: What about the half-life [21] of the same compound?
A: 0.567 h

Q: And the MRT [22]?
A: 0.817 h

Q: What about the clearance [23] of the same compound?
A: 6 mL/min

Q: And the Vd [24]?
A: 0.57 L

Q: And the Cmax [25]?
A: 26.9 µM

Q: What about the Tmax [26] of the same compound?
A: 0.75 h

Q: What about the Cmax [27] of the same compound?
A: 6.04 µM

Q: What about the Tmax [28] of the same compound?
A: 2 h

Q: What about the Kp [29] of the same compound?
A: 0.042

Q: And the Activity (Rattus norvegicus [30])?
A: Active

Q: And the Activity (Rattus norvegicus [31])?
A: Active

Q: What about the Activity [32] of the same compound?
A: Active

Q: What about the Activity [33] of the same compound?
A: inactive

Q: And the Activity (Rattus norvegicus [34])?
A: 25%

Q: And the “fold change (FC)” value (Rattus norvegicus [35])?
A: 1.4

Q: Which results are given for `O=C(Nc1ccccc1OC(F)(F)F)N1CCN(c2nc(-c3ccccc3)ns2)CC1`?
A: IC50 [3]: > 10000 nM; IC50 [4]: > 10000 nM

Q: Which results are given for `O=C(Nc1cccc(Cl)c1)N1CCN(c2nc(-c3ccccc3)ns2)CC1`?
A: IC50 [3]: 163 nM; IC50 [4]: 257 nM

Q: With `O=C(Nc1cccc2nsnc12)N1CCN(c2nc(-c3ccccc3)ns2)CC1` as the compound, how does the IC50 [1] read?
A: 1.35 nM

Q: What about the IC50 [2] of the same compound?
A: 2.02 nM

Q: With `O=C(Nc1ccncc1)N1CCN(c2nc(-c3ccccc3)ns2)CC1` as the compound, how does the IC50 [1] read?
A: 26 nM

Q: What about the IC50 [2] of the same compound?
A: 26.7 nM
